Reference: ChEMBL document CHEMBL3872252, “New bithiazolyl hydrazones: Novel synthesis, characterization and antitubercular evaluation” (Bioorg Med Chem Lett, 2017)

Key:
[1] = Antitubercular activity against Mycobacterium tuberculosis H37Ra ATCC 25177 dormant stage infected in human THP1 cells measured on day 12 by nitrate reductase assay; type: functional, THP-1; details: ATCC 25177, 288 h
[2] = Antitubercular activity against Mycobacterium tuberculosis H37Ra ATCC 25177 active stage infected in human THP1 cells measured on day 8 by nitrate reductase assay; type: functional, THP-1; details: ATCC 25177, 192 h
[3] = Antitubercular activity against Mycobacterium tuberculosis H37Ra ATCC 25177 active stage measured on day 8 by XTT reduction menadione based two-fold dilution assay; type: functional; details: ATCC 25177, 192 h
How it was run: (§1)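 M. tuberculosis H37Ra ATCC 25177 was exposed to 0.7–100 μg/mL in two-fold steps (0.7, 1.5, 3.1 … 100). Active stage was read after 8 days and dormant stage after 12 days of incubation. Inhibition was read by XTT reduction menadione assay (XRMA), absorbance 470 nm. MIC90 is the concentration giving ≥90% inhibition (µg/mL).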

[4] = Antitubercular activity against Mycobacterium tuberculosis H37Ra ATCC 25177 dormant stage measured on day 12 by XTT reduction menadione based two-fold dilution assay; type: functional; details: ATCC 25177, 288 h; how it was run: as §1
[5] = Antitubercular activity against Mycobacterium bovis BCG ATCC 35743 active stage measured on day 8 by nitrate reductase based two-fold dilution assay; type: functional, Mycobacterium bovis BCG str. ATCC 35743; details: Mycobacterium tuberculosis variant bovis BCG, ATCC 35743, 192 h
[6] = Antitubercular activity against Mycobacterium bovis BCG ATCC 35743 dormant stage measured on day 12 by nitrate reductase based two-fold dilution assay; type: functional, Mycobacterium bovis BCG str. ATCC 35743; details: Mycobacterium tuberculosis variant bovis BCG, ATCC 35743, 288 h
[7] = Cytotoxicity against human THP1 cells by MTT assay; type: toxicity, cell-based, THP-1
[8] = Cytotoxicity against human MCF7 cells by MTT assay; type: toxicity, cell-based
[9] = Cytotoxicity against human HCT116 cells by MTT assay; type: toxicity, cell-based, HCT-116
[10] = Selectivity index, ratio of GI50 for human MCF7 cells to MIC90 for Mycobacterium tuberculosis H37Ra ATCC 25177 active stage; type: toxicity, cell-based; details: read-out: Selectivity Index
How it was run: (§2)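 Cytotoxicity was measured on human MCF-7, HCT116 and THP-1 cells by MTT assay, with paclitaxel as reference. GI50 is the concentration inhibiting 50% of cell growth. The selectivity index is GI50 for the given cell line divided by MIC90 for the given mycobacterial strain and stage.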

[11] = Selectivity index, ratio of GI50 for human MCF7 cells to MIC90 for Mycobacterium tuberculosis H37Ra ATCC 25177 dormant stage; type: toxicity, cell-based; details: read-out: Selectivity Index
How it was run: (§3)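 Cytotoxicity was measured on human MCF-7, HCT116 and THP-1 cells by MTT assay, with paclitaxel as reference. The selectivity index is GI50 for the given cell line divided by MIC90 for the given mycobacterial strain and stage.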

[12] = Selectivity index, ratio of GI50 for human MCF7 cells to MIC90 for Mycobacterium bovis BCG ATCC 35743 active stage; type: toxicity, cell-based; details: read-out: Selectivity Index; how it was run: as §2
[13] = Selectivity index, ratio of GI50 for human MCF7 cells to MIC90 for Mycobacterium bovis BCG ATCC 35743 dormant stage; type: toxicity, cell-based; details: read-out: Selectivity Index; how it was run: as §3
[14] = Selectivity index, ratio of GI50 for human HCT116 cells to MIC90 for Mycobacterium tuberculosis H37Ra ATCC 25177 active stage; type: toxicity, cell-based, HCT-116; details: read-out: Selectivity Index; how it was run: as §2
[15] = Selectivity index, ratio of GI50 for human HCT116 cells to MIC90 for Mycobacterium tuberculosis H37Ra ATCC 25177 dormant stage; type: toxicity, cell-based, HCT-116; details: read-out: Selectivity Index; how it was run: as §3
[16] = Selectivity index, ratio of GI50 for human HCT116 cells to MIC90 for Mycobacterium bovis BCG ATCC 35743 active stage; type: toxicity, cell-based, HCT-116; details: read-out: Selectivity Index; how it was run: as §2
[17] = Selectivity index, ratio of GI50 for human HCT116 cells to MIC90 for Mycobacterium bovis BCG ATCC 35743 dormant stage; type: toxicity, cell-based, HCT-116; details: read-out: Selectivity Index; how it was run: as §3
[18] = Selectivity index, ratio of GI50 for human THP1 cells to MIC90 for Mycobacterium tuberculosis H37Ra ATCC 25177 active stage; type: toxicity, cell-based, THP-1; details: read-out: Selectivity Index; how it was run: as §2
[19] = Selectivity index, ratio of GI50 for human THP1 cells to MIC90 for Mycobacterium tuberculosis H37Ra ATCC 25177 dormant stage; type: toxicity, cell-based, THP-1; details: read-out: Selectivity Index; how it was run: as §3
[20] = Selectivity index, ratio of GI50 for human THP1 cells to MIC90 for Mycobacterium bovis BCG ATCC 35743 active stage; type: toxicity, cell-based, THP-1; details: read-out: Selectivity Index; how it was run: as §2
[21] = Selectivity index, ratio of GI50 for human THP1 cells to MIC90 for Mycobacterium bovis BCG ATCC 35743 dormant stage; type: toxicity, cell-based, THP-1; details: read-out: Selectivity Index; how it was run: as §3
[22] = tested on: Escherichia coli; experiment: Growth inhibition of Escherichia coli at 30 ug/ml; type: functional; details: read-out: GI
[23] = tested on: Escherichia coli; experiment: Growth inhibition of Escherichia coli at 10 ug/ml; type: functional; details: read-out: GI
[24] = tested on: Escherichia coli; experiment: Growth inhibition of Escherichia coli at 3 ug/ml; type: functional; details: read-out: GI
How it was run: (§4)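 Screened against Gram-negative E. coli and P. aeruginosa and Gram-positive S. aureus and B. subtilis. Compound was tested at 3 µg/ml, and the read-out is percent growth inhibition.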

[25] = tested on: Pseudomonas aeruginosa; experiment: Growth inhibition of Pseudomonas aeruginosa at 30 ug/ml; type: functional; details: read-out: GI
[26] = tested on: Pseudomonas aeruginosa; experiment: Growth inhibition of Pseudomonas aeruginosa at 10 ug/ml; type: functional; details: read-out: GI
[27] = tested on: Pseudomonas aeruginosa; experiment: Growth inhibition of Pseudomonas aeruginosa at 3 ug/ml; type: functional; details: read-out: GI; how it was run: as §4
[28] = tested on: Staphylococcus aureus; experiment: Growth inhibition of Staphylococcus aureus at 30 ug/ml; type: functional; details: read-out: GI
[29] = tested on: Staphylococcus aureus; experiment: Growth inhibition of Staphylococcus aureus at 10 ug/ml; type: functional; details: read-out: GI
[30] = tested on: Staphylococcus aureus; experiment: Growth inhibition of Staphylococcus aureus at 3 ug/ml; type: functional; details: read-out: GI; how it was run: as §4
[31] = tested on: Bacillus subtilis; experiment: Growth inhibition of Bacillus subtilis at 30 ug/ml; type: functional; details: read-out: GI
[32] = tested on: Bacillus subtilis; experiment: Growth inhibition of Bacillus subtilis at 10 ug/ml; type: functional; details: read-out: GI
[33] = tested on: Bacillus subtilis; experiment: Growth inhibition of Bacillus subtilis at 3 ug/ml; type: functional; details: read-out: GI; how it was run: as §4

Which results are given for `C/C(=N\Nc1nc(-c2ccc(F)cc2)cs1)c1sc(-c2ccccc2)nc1C`?
MIC90 [1]: > 100 µg/mL; MIC90 [2]: > 100 µg/mL; IC50 [3]: > 100 µg/mL; MIC90 [3]: > 100 µg/mL; IC50 [4]: > 100 µg/mL; MIC90 [4]: > 100 µg/mL; IC50 [5]: > 100 µg/mL; MIC90 [5]: > 100 µg/mL; IC50 [6]: > 100 µg/mL; MIC90 [6]: > 100 µg/mL; GI50 ([7]; THP1 cells): > 100 µg/mL; GI90 ([7]; thp-1): > 100 µg/mL; GI50 ([8]; MCF7 cells): > 100 µg/mL; GI90 ([8]; mcf7): > 100 µg/mL; GI50 ([9]; HCT116 cells): > 100 µg/mL; GI90 ([9]; hct-116): > 100 µg/mL; selectivity ratio [10]: 1; selectivity ratio [11]: 1; selectivity ratio [12]: 1; selectivity ratio [13]: 1; selectivity ratio [14]: 1; selectivity ratio [15]: 1; selectivity ratio [16]: 1; selectivity ratio [17]: 1; selectivity ratio [18]: 1; selectivity ratio [19]: 1; selectivity ratio [20]: 1; selectivity ratio [21]: 1; inhibition of growth at 30 µg/mL [22]: 74.7%; inhibition of growth at 10 µg/mL [23]: 74%; inhibition of growth at 3 µg/mL [24]: 72.5%; inhibition of growth at 30 µg/mL [25]: 74%; inhibition of growth at 10 µg/mL [26]: 73.2%; inhibition of growth at 3 µg/mL [27]: 71.5%; inhibition of growth at 30 µg/mL [28]: 73.2%; inhibition of growth at 10 µg/mL [29]: 72.5%; inhibition of growth at 3 µg/mL [30]: 70.7%; inhibition of growth at 30 µg/mL [31]: 71.1%; inhibition of growth at 10 µg/mL [32]: 70.2%; inhibition of growth at 3 µg/mL [33]: 68.5%
